{"data": "Measured values from different studies", "target": "Activin receptor type-1B (ACVR1B, Homo sapiens, UniProt P36896)", "One construct used (P36896 24-505)": "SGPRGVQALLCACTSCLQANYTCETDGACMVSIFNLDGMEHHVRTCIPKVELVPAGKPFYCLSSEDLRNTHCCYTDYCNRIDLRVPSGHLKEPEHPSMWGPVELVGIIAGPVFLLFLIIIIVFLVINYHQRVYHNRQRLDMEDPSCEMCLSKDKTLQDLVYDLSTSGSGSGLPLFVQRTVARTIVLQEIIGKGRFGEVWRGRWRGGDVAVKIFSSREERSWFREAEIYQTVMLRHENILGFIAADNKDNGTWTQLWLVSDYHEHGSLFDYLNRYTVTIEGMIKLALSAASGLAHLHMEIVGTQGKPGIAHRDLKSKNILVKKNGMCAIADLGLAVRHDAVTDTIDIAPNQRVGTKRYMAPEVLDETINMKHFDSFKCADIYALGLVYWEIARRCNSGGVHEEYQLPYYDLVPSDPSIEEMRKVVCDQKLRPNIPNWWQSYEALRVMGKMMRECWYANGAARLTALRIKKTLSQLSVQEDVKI"}
{"Structure (SMILES)": "C#Cc1n[nH]c2c(-c3cn([C@@H](C)c4ccccn4)c(=O)[nH]c3=O)cc(F)cc12", "observed": "enzyme activity", "action": "inhibitor", "tested at": "0.1 µM", "quantity": "inhibition", "result": "-3.4%"}
{"Structure (SMILES)": "N#CC1(c2ccccn2)CCN(Cc2cc(C(=O)O)c(=O)n3ccccc23)CC1", "observed": "cell-free assay", "method": "competition with immobilised ligand", "tested at": "1 µM", "quantity": "remaining binding", "result": "94%"}
{"Structure (SMILES)": "Cn1cc(-c2cccc(N3CCc4c(sc5c4CC(C)(C)C5)C3=O)c2CO)cc(Nc2ccncn2)c1=O", "observed": "enzyme activity", "action": "inhibitor", "tested at": "1 µM", "quantity": "inhibition", "result": "-5%"}
{"Structure (SMILES)": "CC(C)(C)c1cc(C=C(C#N)C#N)cc(Br)c1O", "observed": "enzyme activity", "action": "inhibitor", "tested at": "0.5 µM", "quantity": "remaining activity", "result": "108%"}
{"Structure (SMILES)": "COc1ncccc1-c1cnn2ccc(N3CCN(C(=O)OC(C)C)CC3)nc12", "observed": "binding", "method": "competition with immobilised ligand", "tested at": "1 µM", "quantity": "remaining binding", "result": "93%"}
{"Structure (SMILES)": "C#Cc1n[nH]c2c(-c3cn([C@@H](C)c4ccccc4)c(=O)[nH]c3=O)cc(F)cc12", "observed": "enzyme activity", "action": "inhibitor", "tested at": "0.1 µM", "quantity": "inhibition", "result": "-3.3%"}
{"Structure (SMILES)": "Cc1nn(C)cc1-c1nc2c(N3CCN(Cc4ccc(Cl)cc4)CC3)c(Cl)cnc2[nH]1", "observed": "binding", "method": "competition with immobilised ligand", "tested at": "1 µM", "quantity": "remaining binding", "result": "68%"}
{"Structure (SMILES)": "O=c1[nH]c2ccccc2n1C1CCN(Cc2ccc(-c3[nH]c4cc5ncnc5cc4nc3-c3ccccc3)cc2)CC1", "observed": "cell-free assay", "tested at": "0.5 µM", "quantity": "remaining signal", "result": "111%"}
{"Structure (SMILES)": "Cn1cc(-c2cc(F)cc(N3CCn4c(cc5c4CCCC5)C3=O)c2CO)cc(Nc2ccc(N3CCN(C4COC4)CC3)cn2)c1=O", "observed": "enzyme activity", "action": "inhibitor", "tested at": "0.1 µM", "quantity": "inhibition", "result": "-1%"}
{"Structure (SMILES)": "Cn1cncc1[C@](O)(COc1ccc(C#N)cc1-c1ccc(OC(F)(F)F)cc1)c1ccc(C#N)cc1", "observed": "cell-free assay", "method": "competition with immobilised ligand", "tested at": "1 µM", "quantity": "remaining binding", "result": "87%"}
{"Structure (SMILES)": "COc1cc(Nc2ncc(F)c(Nc3ccc4c(n3)NC(=O)C(C)(C)O4)n2)cc(OC)c1OC", "observed": "binding", "method": "competition with immobilised ligand", "tested at": "10 µM", "quantity": "inhibition", "result": "55%"}
{"Structure (SMILES)": "Nc1ncc(-c2nc(N3CCOCC3)nc(N3CCOCC3)n2)c(C(F)F)n1", "observed": "binding", "method": "competition with immobilised ligand", "tested at": "10 µM", "quantity": "remaining binding", "result": "94%"}
